From ChEMBL document CHEMBL1147379, “Antineoplastic agents, 256. Cell growth inhibitory isocarbostyrils from Hymenocallis” (1993)
Values after ≈ are worked out from the molar mass of the structure shown.

Experiments:
Type in all cases: functional
SF-295 = experiment: Growth inhibition of human SF295 cells; settings: read-out: pTGI (converted)
Summary of the method: (§1)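 NCI 60-human-tumour-cell-line primary in vitro screen. Each compound was tested eight separate times across three concentration ranges with upper limits of 10⁻⁴, 10⁻⁵ and 10⁻⁶ M. Each range used five 10-fold dilutions. GI₅₀, TGI and LC₅₀ were calculated from the concentration-response curves for each cell line, and averaged mean-graph values were constructed from them.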

SF-539 = experiment: Growth inhibition of human SF539 cells; summary of the method: as §1
SNB-19 = experiment: Growth inhibition of human SNB19 cells; summary of the method: as §1
SNB-75 = experiment: Growth inhibition of human SNB75 cells; summary of the method: as §1
SNB-78 = experiment: Growth inhibition of human SNB78 cells
Summary of the method: (§2)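 NCI 60-human-tumour-line in vitro primary screen. Each compound tested eight separate times over three concentration ranges (upper limits 10⁻⁴, 10⁻⁵ and 10⁻⁶ M), each range as five 10-fold dilutions. GI₅₀ (also TGI and LC₅₀) derived from the concentration-response curves, reported as averaged values per cell line (negative log₁₀).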

U-251 = experiment: Growth inhibition of human U251 cells; summary of the method: as §2
XF498 = experiment: Growth inhibition of human XF498 cells; summary of the method: as §2
LOX IMVI = experiment: Growth inhibition of human LOXIMVI cells; summary of the method: as §1
Malme-3M = experiment: Growth inhibition of human MALME-3M cells; summary of the method: as §1
M14 = experiment: Growth inhibition of human M14 cells; summary of the method: as §1
M19-MEL = experiment: Growth inhibition of human M19-MEL cells; summary of the method: as §1
SK-MEL-2 = experiment: Growth inhibition of human SK-MEL-2 cells; summary of the method: as §1
SK-MEL-28 = experiment: Growth inhibition of human SK-MEL-28 cells; summary of the method: as §1
SK-MEL-5 = experiment: Growth inhibition of human SK-MEL-5 cells; summary of the method: as §1
UACC-257 = experiment: Growth inhibition of human UACC257 cells; summary of the method: as §2
UACC-62 = experiment: Growth inhibition of human UACC62 cells; summary of the method: as §2
IGROV-1 = experiment: Growth inhibition of human IGROV1 cells; summary of the method: as §1
OVCAR-3 = experiment: Growth inhibition of human OVCAR-3 cells; summary of the method: as §1
OVCAR-4 = experiment: Growth inhibition of human OVCAR4 cells; summary of the method: as §1
OVCAR-5 = experiment: Growth inhibition of human OVCAR5 cells; summary of the method: as §1
OVCAR-8 = experiment: Growth inhibition of human OVCAR8 cells; summary of the method: as §1
SK-OV-3 = experiment: Growth inhibition of human SKOV3 cells; summary of the method: as §1
[1] = Growth inhibition of human 786-O cells; summary of the method: as §1
A498 = experiment: Growth inhibition of human A498 cells; summary of the method: as §1
ACHN = experiment: Growth inhibition of human ACHN cells; summary of the method: as §1
CAKI-1 = experiment: Growth inhibition of human Caki1 cells; summary of the method: as §1
RXF 393 = experiment: Growth inhibition of human RXF393 cells; summary of the method: as §1
SN12C = experiment: Growth inhibition of human SN12C cells; summary of the method: as §1
TK-10 = experiment: Growth inhibition of human TK10 cells; summary of the method: as §2
UO-31 = experiment: Growth inhibition of human UO31 cells; summary of the method: as §2
P388 = experiment: Growth inhibition of mouse P388 cells; settings: read-out: ED50 (the source's name)
[2] = read-out: pLC50 (the source's name) (converted)

O=C1N[C@H]2[C@H](O)[C@H](O)[C@@H](O)C[C@@H]2c2cc3c(cc21)OCO3
TGI (SF-295): 912 nM
GI50 (SF-539): 60.3 nM
CC50 (SF-539; [2]): 1410 nM
TGI (SF-539; read-out: pTGI (converted)): 282 nM
GI50 (SNB-19): 41.7 nM
CC50 (SNB-19; [2]): 93.3 µM
TGI (SNB-19; read-out: pTGI (converted)): 1000 nM
GI50 (SNB-75): 60.3 nM
CC50 (SNB-75; [2]): 24 µM
TGI (SNB-75; read-out: pTGI (converted)): 437 nM
GI50 (SNB-78): 87.1 nM
CC50 (SNB-78; [2]): 83.2 µM
TGI (SNB-78; read-out: pTGI (converted)): 912 nM
GI50 (U-251): 47.9 nM
CC50 (U-251; [2]): 37.2 µM
TGI (U-251; read-out: pTGI (converted)): 1290 nM
GI50 (XF498): 81.3 nM
CC50 (XF498; [2]): 20.9 µM
TGI (XF498; read-out: pTGI (converted)): 724 nM
GI50 (LOX IMVI): 33.1 nM
CC50 (LOX IMVI; [2]): 708 nM
TGI (LOX IMVI; read-out: pTGI (converted)): 158 nM
GI50 (Malme-3M): 75.9 nM
CC50 (Malme-3M; [2]): 8.51 µM
TGI (Malme-3M; read-out: pTGI (converted)): 417 nM
GI50 (M14): 64.6 nM
CC50 (M14; [2]): 1700 nM
TGI (M14; read-out: pTGI (converted)): 347 nM
GI50 (M19-MEL): 39.8 nM
CC50 (M19-MEL; [2]): 5.25 µM
TGI (M19-MEL; read-out: pTGI (converted)): 513 nM
GI50 (SK-MEL-2): 38 nM
CC50 (SK-MEL-2; [2]): 5.5 µM
TGI (SK-MEL-2; read-out: pTGI (converted)): 331 nM
GI50 (SK-MEL-28): 81.3 nM
CC50 (SK-MEL-28; [2]): 44.7 µM
TGI (SK-MEL-28; read-out: pTGI (converted)): 646 nM
GI50 (SK-MEL-5): 45.7 nM
CC50 (SK-MEL-5; [2]): 1200 nM
TGI (SK-MEL-5; read-out: pTGI (converted)): 209 nM
GI50 (UACC-257): 141 nM
CC50 (UACC-257; [2]): 45.7 µM
TGI (UACC-257; read-out: pTGI (converted)): 1820 nM
GI50 (UACC-62): 100 nM
CC50 (UACC-62; [2]): 11 µM
TGI (UACC-62; read-out: pTGI (converted)): 562 nM
GI50 (IGROV-1): 141 nM
CC50 (IGROV-1; [2]): 67.6 µM
TGI (IGROV-1; read-out: pTGI (converted)): 1100 nM
GI50 (OVCAR-3): 83.2 nM
CC50 (OVCAR-3; [2]): 45.7 µM
TGI (OVCAR-3; read-out: pTGI (converted)): 501 nM
GI50 (OVCAR-4): 36.3 nM
CC50 (OVCAR-4; [2]): 17 µM
TGI (OVCAR-4; read-out: pTGI (converted)): 427 nM
GI50 (OVCAR-5): 324 nM
CC50 (OVCAR-5; [2]): > 100 µM
TGI (OVCAR-5; read-out: pTGI (converted)): 2400 nM
GI50 (OVCAR-8): 70.8 nM
CC50 (OVCAR-8; [2]): 72.4 µM
TGI (OVCAR-8; read-out: pTGI (converted)): 2290 nM
GI50 (SK-OV-3): 91.2 nM
CC50 (SK-OV-3; [2]): > 100 µM
TGI (SK-OV-3; read-out: pTGI (converted)): 1100 nM
GI50 ([1]; 786-0): 110 nM
CC50 ([1]; 786-0, read-out: pLC50 (the source's name) (converted)): 57.5 µM
TGI ([1]; 786-0, read-out: pTGI (converted)): 2090 nM
GI50 (A498): 229 nM
CC50 (A498; [2]): 9.33 µM
TGI (A498; read-out: pTGI (converted)): 1100 nM
GI50 (ACHN): 81.3 nM
CC50 (ACHN; [2]): 11 µM
TGI (ACHN; read-out: pTGI (converted)): 794 nM
GI50 (CAKI-1): 191 nM
CC50 (CAKI-1; [2]): > 100 µM
TGI (CAKI-1; read-out: pTGI (converted)): 1410 nM
GI50 (RXF 393): 72.4 nM
CC50 (RXF 393; [2]): 2510 nM
TGI (RXF 393; read-out: pTGI (converted)): 417 nM
GI50 (SN12C): 141 nM
CC50 (SN12C; [2]): 18.2 µM
TGI (SN12C; read-out: pTGI (converted)): 1820 nM
GI50 (TK-10): 251 nM
CC50 (TK-10; [2]): > 100 µM
TGI (TK-10; read-out: pTGI (converted)): 1910 nM
GI50 (UO-31): 100 nM
CC50 (UO-31; [2]): 44.7 µM
TGI (UO-31; read-out: pTGI (converted)): 955 nM
EC50 (P388): 0.02 µg/mL (≈ 0.0682 µM)
